Test results published in PMC12757722 (Molecular Cancer Therapeutics, 2025).
One block for each molecule: values may come before it.

Tests used:
K-Ras (WT) [1] = molecular target: T1, K-Ras (WT) (Homo sapiens, UniProt P01116); test: MST binding of labeled nucleotide
K-Ras = conditions: Goebel and colleagues; cited from earlier work
K-Ras (G12C) [2] = molecular target: T2, K-Ras (G12C) (Homo sapiens, UniProt P01116, G12C); test: MST binding of labeled nucleotide
Rho-A [3] = molecular target: T3, Rho-A (Homo sapiens, UniProt P61586); test: SPA with [32P]GTP; type: binding
T3 sequence (P61586 2-181): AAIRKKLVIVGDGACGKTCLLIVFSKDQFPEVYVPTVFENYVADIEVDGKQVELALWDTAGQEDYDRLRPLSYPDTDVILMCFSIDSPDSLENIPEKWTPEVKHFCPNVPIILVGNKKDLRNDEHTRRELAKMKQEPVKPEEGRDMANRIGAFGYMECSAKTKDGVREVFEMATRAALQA
In short: (§1)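 Saturation binding used [32P]GTP (3,000 Ci/mmol) at 2.5 nmol/L–10 µmol/L, with nonspecific signal defined by 800 mmol/L imidazole. Counts were converted to pmol, and Kd and Bmax fitted from bound versus free GTP. Three independent experiments, technical triplicates.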

K-Ras (G12C) [4] = molecular target: T2, K-Ras (G12C); test: SPA with [32P]GTP; type: binding
In short: as §1

H-Ras = conditions: Feuerstein and colleagues; cited from earlier work
K-Ras (WT) [5] = molecular target: T1, K-Ras (WT); test: Filtration binding assay with α-[32P]GTP
In short: (§2)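 Nucleotide-free His10-tagged K-Ras (residues 2–185) was expressed in E. coli and purified by Ni affinity and SEC. Varying protein amounts were incubated with α-[32P]GTP (2,594 Ci/mmol; 2.88 nmol/L final) for 5 min at 23°C in 100 µL. Samples were filtered through 0.45-µm MCE membranes, washed with ice-cold GTP-free assay buffer, and dried filters counted for dpm. Kd came from saturation binding and kon from a time course.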

K-Ras (G12D) [6] = molecular target: T4, K-Ras (G12D) (Homo sapiens, UniProt P01116, G12D); test: MST binding of labeled nucleotide; conditions: read-out: MST GTP Kd
K-Ras (Q61H) [7] = molecular target: T5, K-Ras (Q61H) (Homo sapiens, UniProt P01116, Q61H); test: SPA with [32P]GTP; type: binding
In short: as §1

K-Ras (G12D) [8] = molecular target: T4, K-Ras (G12D); test: SPA with [32P]GTP; type: binding
In short: as §1

Rac-1 [9] = molecular target: T6, Rac-1 (Homo sapiens, UniProt P63000); test: SPA with [32P]GTP; type: binding
In short: as §1

K-Ras (WT) [10] = molecular target: T1, K-Ras (WT); test: SPA with [32P]GTP; type: binding
In short: as §1

Rac-1 [11] = molecular target: T6, Rac-1; test: MST binding of labeled nucleotide; conditions: read-out: MST GTP Kd
Rho-A [12] = molecular target: T3, Rho-A; test: MST binding of labeled nucleotide; conditions: read-out: MST GTP Kd
K-Ras (Q61H) [13] = molecular target: T5, K-Ras (Q61H); test: MST binding of labeled nucleotide; conditions: read-out: MST GTP Kd
K-Ras (G12D) [14] = molecular target: T4, K-Ras (G12D); test: Filtration binding assay with α-[32P]GTP
In short: as §2

- Kd (K-Ras (WT) [1]; read-out: MST GDP Kd): 394 ± 54 nM
- Kd (K-Ras (G12C) [2]; read-out: MST GDP Kd): 360 ± 34 nM
SMILES: Nc1nc2c(ncn2[C@@H]2O[C@H](COP(=O)(O)OP(=O)(O)O)[C@@H](O)[C@H]2O)c(=O)[nH]1 [GDP]
- koff (K-Ras): 1.1e-05 s⁻¹
- kon (K-Ras): 4.22e+06 M⁻¹ s⁻¹

- SPA Bmax (mol:mol) (Rho-A [3]): 1.02 ± 0.02 mol:mol
- Kd (Rho-A [3]; read-out: SPA GTP Kd): 129 ± 12 nM
- SPA Bmax (mol:mol) (K-Ras (G12C) [4]): 0.94 ± 0.02 mol:mol
- Kd (K-Ras (G12C) [4]; read-out: SPA GTP Kd): 359 ± 35 nM
- Filtration assay Bmax (mol:mol) (K-Ras (WT) [5]; K-Ras (WT)): 0.93 ± 0.03 mol:mol
- kon by filtration binding assay (K-Ras (WT) [5]; K-Ras, time course study): 2.13e+08 M⁻¹ s⁻¹
- Kd (K-Ras (WT) [5]; read-out: Filtration assay GTP Kd, K-Ras (WT), 23°C): 228 ± 26 nM
- Kd (K-Ras (G12D) [6]): 244 ± 12 nM
- SPA Bmax (mol:mol) (K-Ras (Q61H) [7]): 0.96 ± 0.02 mol:mol
- Kd (K-Ras (WT) [1]; read-out: MST GTP Kd, 23°C): 463 ± 23 nM
- SPA Bmax (mol:mol) (K-Ras (G12D) [8]): 0.97 ± 0.01 mol:mol
- Kd (K-Ras (G12D) [8]; read-out: SPA GTP Kd): 280 ± 19 nM
- SPA Bmax (mol:mol) (Rac-1 [9]): 1.03 ± 0.02 mol:mol
- Kd (Rac-1 [9]; read-out: SPA GTP Kd): 151 ± 14 nM
- SPA Bmax (mol:mol) (K-Ras (WT) [10]; K-Ras (WT), molar binding stoichiometry of GTP to protein): 1.00 ± 0.01 mol:mol
- kon by SPA (K-Ras (WT) [10]; WT K-Ras): 3.22e+08 M⁻¹ s⁻¹
- Kd (K-Ras (WT) [10]; read-out: SPA GTP Kd, K-Ras (WT)): 246 ± 19 nM
- Kd (Rac-1 [11]): 166 ± 10 nM
- Kd (Rho-A [12]): 130 ± 5 nM
- Kd (K-Ras (Q61H) [13]): 157 ± 21 nM
- kon by filtration binding assay (K-Ras (G12D) [14]; G12D K-Ras mutant, time course study): 2.49e+08 M⁻¹ s⁻¹
- Filtration assay Bmax (mol:mol) (K-Ras (G12D) [14]; K-Ras (G12D)): 0.95 ± 0.02 mol:mol
- Kd (K-Ras (G12D) [14]; read-out: Filtration assay GTP Kd, K-Ras (G12D), 23°C): 345 ± 25 nM
- Kd (K-Ras (G12C) [2]; read-out: MST GTP Kd): 207 ± 46 nM
SMILES: Nc1nc2c(ncn2[C@@H]2O[C@H](COP(=O)(O)OP(=O)(O)OP(=O)(O)O)[C@@H](O)[C@H]2O)c(=O)[nH]1 [GTP]
- koff (H-Ras): 8e-05 s⁻¹
- kon (H-Ras): 2.9e+06 M⁻¹ s⁻¹
